# Assay results taken from ChEMBL document CHEMBL1795205, “The new 5- or 6-azapyrimidine and cyanuric acid derivatives of l-ascorbic acid bearing the free C-5 hydroxy or C-4 amino group at the ethylenic spacer: CD-spectral absolute configuration determination and biological activity evaluations” (Eur J Med Chem, 2011).
# pIC50: −log10 of the molar value.
# Tested on: HeLa
# Assay: Cytostatic activity against human HeLa cells assessed as inhibition of cell proliferation after 72 hrs by MTT assay
# Assay type: functional, cell-based
# Settings: not given
# Summary of the method: (§1)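 Monolayer cells grown in DMEM with 10% FBS were seeded on day 0 at 3000–6000 cells/well, set by each line's doubling time. Agents were added the next step in five 10-fold dilutions (0.01–100) for 72 h, with DMSO ≤0.1% and a solvent control. MTT absorbance was converted to percentage growth versus untreated wells on the same plate. Where all PGs exceeded 50, the top concentration was reported as ">". ANOVA/Tukey, p<0.05.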
row,pIC50,SMILES
1,< 4.00,O=C1O/C(=C\Cn2c(=O)[nH]c(=O)[nH]c2=O)C(O)=C1O
2,< 4.00,O=C1O/C(=C\Cn2c(=O)[nH]c(=O)[nH]c2=O)C(OCc2ccccc2)=C1OCc1ccccc1

# Second part, the compound before the results:
row,SMILES,pIC50
1,O=C1O[C@H]([C@@H](O)Cn2c(=O)[nH]c(=O)[nH]c2=O)C(OCc2ccccc2)=C1OCc1ccccc1,< 4.00
2,NC1(CCn2ncc(=O)[nH]c2=O)OC(=O)C(OCc2ccccc2)=C1OCc1ccccc1 (racemic),< 4.00
3,NC1(CCn2cc(F)c(=O)[nH]c2=O)OC(=O)C(OCc2ccccc2)=C1OCc1ccccc1 (racemic),< 4.00
4,Nc1ccn(CCC2(N)OC(=O)C(OCc3ccccc3)=C2OCc2ccccc2)c(=O)n1 (racemic),< 4.00
5,O=C1O[C@H]([C@@H](O)Cn2ccc(NC(=O)c3ccccc3)nc2=O)C(OCc2ccccc2)=C1OCc1ccccc1,4.45
6,Cc1cn(CCC2(N)OC(=O)C(OCc3ccccc3)=C2OCc2ccccc2)c(=O)[nH]c1=O (racemic),< 4.00

# Tested on: MIA PaCa-2
# Assay: Cytostatic activity against human MIAPaCa2 cells assessed as inhibition of cell proliferation after 72 hrs by MTT assay
# Assay type: functional, cell-based
# Settings: MIA PaCa-2, 72 h
# Summary of the method: as §1
row,pIC50,SMILES
1,< 4.00,O=C1O/C(=C\Cn2c(=O)[nH]c(=O)[nH]c2=O)C(O)=C1O
2,4.42,O=C1O/C(=C\Cn2c(=O)[nH]c(=O)[nH]c2=O)C(OCc2ccccc2)=C1OCc1ccccc1

# Further lines, the compound ahead of its results:
row,SMILES,pIC50
1,O=C1O[C@H]([C@@H](O)Cn2c(=O)[nH]c(=O)[nH]c2=O)C(OCc2ccccc2)=C1OCc1ccccc1,< 4.00
2,NC1(CCn2ncc(=O)[nH]c2=O)OC(=O)C(OCc2ccccc2)=C1OCc1ccccc1 (racemic),< 4.00
3,NC1(CCn2cc(F)c(=O)[nH]c2=O)OC(=O)C(OCc2ccccc2)=C1OCc1ccccc1 (racemic),< 4.00
4,Nc1ccn(CCC2(N)OC(=O)C(OCc3ccccc3)=C2OCc2ccccc2)c(=O)n1 (racemic),< 4.00
5,O=C1O[C@H]([C@@H](O)Cn2ccc(NC(=O)c3ccccc3)nc2=O)C(OCc2ccccc2)=C1OCc1ccccc1,< 4.00
6,Cc1cn(CCC2(N)OC(=O)C(OCc3ccccc3)=C2OCc2ccccc2)c(=O)[nH]c1=O (racemic),< 4.00

# Tested on: HepG2
# Assay: Cytostatic activity against human HepG2 cells assessed as inhibition of cell proliferation after 72 hrs by MTT assay
# Assay type: functional, cell-based
# Settings: HepG2, 72 h
# Summary of the method: as §1
row,pIC50,SMILES
1,< 4.00,O=C1O/C(=C\Cn2c(=O)[nH]c(=O)[nH]c2=O)C(O)=C1O
2,4.35,O=C1O/C(=C\Cn2c(=O)[nH]c(=O)[nH]c2=O)C(OCc2ccccc2)=C1OCc1ccccc1

# The next lines start with the compound.
row,SMILES,pIC50
1,O=C1O[C@H]([C@@H](O)Cn2c(=O)[nH]c(=O)[nH]c2=O)C(OCc2ccccc2)=C1OCc1ccccc1,< 4.00
2,NC1(CCn2ncc(=O)[nH]c2=O)OC(=O)C(OCc2ccccc2)=C1OCc1ccccc1 (racemic),< 4.00
3,NC1(CCn2cc(F)c(=O)[nH]c2=O)OC(=O)C(OCc2ccccc2)=C1OCc1ccccc1 (racemic),4.37
4,Nc1ccn(CCC2(N)OC(=O)C(OCc3ccccc3)=C2OCc2ccccc2)c(=O)n1 (racemic),< 4.00
5,O=C1O[C@H]([C@@H](O)Cn2ccc(NC(=O)c3ccccc3)nc2=O)C(OCc2ccccc2)=C1OCc1ccccc1,4.21
6,Cc1cn(CCC2(N)OC(=O)C(OCc3ccccc3)=C2OCc2ccccc2)c(=O)[nH]c1=O (racemic),< 4.00

# Tested on: WI-38
# Assay: Cytotoxicity against human WI38 cells assessed as inhibition of cell proliferation after 72 hrs by MTT assay
# Assay type: cell-based
# Settings: WI-38, 72 h
# Summary of the method: as §1
row,SMILES,pIC50
1,O=C1O[C@H]([C@@H](O)Cn2c(=O)[nH]c(=O)[nH]c2=O)C(OCc2ccccc2)=C1OCc1ccccc1,< 4.00
2,NC1(CCn2ncc(=O)[nH]c2=O)OC(=O)C(OCc2ccccc2)=C1OCc1ccccc1 (racemic),< 4.00
3,O=C1O/C(=C\Cn2c(=O)[nH]c(=O)[nH]c2=O)C(O)=C1O,4.45
4,NC1(CCn2cc(F)c(=O)[nH]c2=O)OC(=O)C(OCc2ccccc2)=C1OCc1ccccc1 (racemic),4.44
5,Nc1ccn(CCC2(N)OC(=O)C(OCc3ccccc3)=C2OCc2ccccc2)c(=O)n1 (racemic),4.05
6,O=C1O[C@H]([C@@H](O)Cn2ccc(NC(=O)c3ccccc3)nc2=O)C(OCc2ccccc2)=C1OCc1ccccc1,5.05
7,Cc1cn(CCC2(N)OC(=O)C(OCc3ccccc3)=C2OCc2ccccc2)c(=O)[nH]c1=O (racemic),< 4.00

# Tested on: SW-620
# Assay: Cytostatic activity against human SW620 cells assessed as inhibition of cell proliferation after 72 hrs by MTT assay
# Assay type: functional, cell-based
# Settings: SW-620, 72 h
# Summary of the method: as §1
row,pIC50,SMILES
1,< 4.00,O=C1O/C(=C\Cn2c(=O)[nH]c(=O)[nH]c2=O)C(O)=C1O
2,< 4.00,O=C1O/C(=C\Cn2c(=O)[nH]c(=O)[nH]c2=O)C(OCc2ccccc2)=C1OCc1ccccc1

# The next lines start with the compound.
row,SMILES,pIC50
1,O=C1O[C@H]([C@@H](O)Cn2c(=O)[nH]c(=O)[nH]c2=O)C(OCc2ccccc2)=C1OCc1ccccc1,< 4.00
2,NC1(CCn2ncc(=O)[nH]c2=O)OC(=O)C(OCc2ccccc2)=C1OCc1ccccc1 (racemic),< 4.00
3,NC1(CCn2cc(F)c(=O)[nH]c2=O)OC(=O)C(OCc2ccccc2)=C1OCc1ccccc1 (racemic),< 4.00
4,Nc1ccn(CCC2(N)OC(=O)C(OCc3ccccc3)=C2OCc2ccccc2)c(=O)n1 (racemic),< 4.00
5,O=C1O[C@H]([C@@H](O)Cn2ccc(NC(=O)c3ccccc3)nc2=O)C(OCc2ccccc2)=C1OCc1ccccc1,< 4.00
6,Cc1cn(CCC2(N)OC(=O)C(OCc3ccccc3)=C2OCc2ccccc2)c(=O)[nH]c1=O (racemic),< 4.00

# Tested on: MCF7
# Assay: Cytostatic activity against human MCF7 cells assessed as inhibition of cell proliferation after 72 hrs by MTT assay
# Assay type: functional, cell-based
# Settings: MCF7, 72 h
# Summary of the method: as §1
row,pIC50,SMILES
1,< 4.00,O=C1O/C(=C\Cn2c(=O)[nH]c(=O)[nH]c2=O)C(O)=C1O
2,4.75,O=C1O/C(=C\Cn2c(=O)[nH]c(=O)[nH]c2=O)C(OCc2ccccc2)=C1OCc1ccccc1

# The remaining lines, values behind:
row,SMILES,pIC50
1,O=C1O[C@H]([C@@H](O)Cn2c(=O)[nH]c(=O)[nH]c2=O)C(OCc2ccccc2)=C1OCc1ccccc1,< 4.00
2,NC1(CCn2ncc(=O)[nH]c2=O)OC(=O)C(OCc2ccccc2)=C1OCc1ccccc1 (racemic),< 4.00
3,NC1(CCn2cc(F)c(=O)[nH]c2=O)OC(=O)C(OCc2ccccc2)=C1OCc1ccccc1 (racemic),4.68
4,Nc1ccn(CCC2(N)OC(=O)C(OCc3ccccc3)=C2OCc2ccccc2)c(=O)n1 (racemic),4.49
5,O=C1O[C@H]([C@@H](O)Cn2ccc(NC(=O)c3ccccc3)nc2=O)C(OCc2ccccc2)=C1OCc1ccccc1,5.32
6,Cc1cn(CCC2(N)OC(=O)C(OCc3ccccc3)=C2OCc2ccccc2)c(=O)[nH]c1=O (racemic),4.10
